Assay results reported in ChEMBL document CHEMBL4699658, “EST64454: a Highly Soluble σ Receptor Antagonist Clinical Candidate for Pain Management” (J Med Chem, 2020).
Converted amounts (≈) assume the structure as drawn.

How the values were obtained:
[1] = target: T1, Sigma non-opioid intracellular receptor 1 (Homo sapiens, UniProt Q99720); experiment: Displacement of [3H]-(+)-pentazocine from human sigma1 receptor expressed in HEK293 cell membranes incubated for 120 mins by liquid scintillation counting method; design: species or system Cell membrane
T1 sequence (Q99720 whole entry): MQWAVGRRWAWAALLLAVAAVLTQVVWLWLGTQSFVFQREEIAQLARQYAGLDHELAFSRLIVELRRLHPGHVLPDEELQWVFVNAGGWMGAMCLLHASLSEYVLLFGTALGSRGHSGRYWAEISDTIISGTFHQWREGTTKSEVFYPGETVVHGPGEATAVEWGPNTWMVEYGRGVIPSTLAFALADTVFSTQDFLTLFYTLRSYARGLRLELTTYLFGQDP

[2] = species on record: Cavia porcellus; experiment: Displacement of [3H]-DTG from sigma2 receptor in guinea pig brain membranes at 1 uM incubated for 120 mins by liquid scintillation counting method relative to control; conditions: Cell membrane
[3] = Displacement of [3H]-DTG from sigma2 receptor in guinea pig brain membranes incubated for 120 mins by liquid scintillation counting method; format: cell membranes, Cavia porcellus, Cell membrane
How it was run: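 Guinea pig brain membranes (200 μg) incubated with 10 nM [³H]-DTG in 50 mM Tris-HCl pH 8, σ1R masked with 400 nM (+)-SKF10047, at 25 °C for 120 min. Nonspecific binding defined by 10 μM haloperidol. Filtration, three washes with ice-cold 50 mM Tris-HCl pH 7.4, scintillation counting. Ki given as mean of two determinations.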

[4] = AUC (0 to infinity) in CD1 mouse at 10 mg/kg, po by HPLC-MS/MS analysis; format: ADME, organism-based; design: time infinity, route oral, dose 10 mg/kg; conditions: in vivo
How it was run: (§1)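 Male CD1 mice (25−30 g), groups of 16, given 10 mg/kg orally in 0.5% hydroxypropyl methylcellulose or 1 mg/kg iv in saline. Blood drawn at several times (saphenous vein or intracardiac puncture) into heparinized tubes. Plasma spun at 4 °C, stored at −80 °C, protein-precipitated and assayed by HPLC-MS/MS. Parameters from noncompartmental analysis of concentration−time curves; clearance expressed as % liver blood flow.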

[5] = Cmax in Wistar rat at 10 mg/kg, po by HPLC-MS/MS analysis; format: ADME, organism-based; design: route oral, dose 10 mg/kg; conditions: in vivo
How it was run: (§2)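 Male Wistar rats (250−300 g), groups of two, dosed orally at 10 mg/kg in 0.5% hydroxypropyl methylcellulose or iv at 1 mg/kg in saline. Serial blood into heparinized tubes (saphenous vein or cardiac puncture). Plasma kept at −80 °C and measured by HPLC-MS/MS after protein precipitation. Noncompartmental analysis gave parameters; clearance given as % liver blood flow.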

[6] = Elimination half life in CD1 mouse at 10 mg/kg, po by HPLC-MS/MS analysis; format: ADME, organism-based; conditions: in vivo, read-out: beta t1/2 (converted); how it was run: as §1
[7] = Permeability in human Caco-2 cells; format: ADME, cell-based; conditions: read-out: permeability
[8] = tested on: Mus musculus; experiment: Analgesic activity in orally dosed mouse model of intraplantar capsaicin-induced mechanical hypersensitivity-induced pain assessed as reduction in mechanical hypersensitivity; format: functional; conditions: po
[9] = tested on: HepG2; experiment: Toxicity in human HepG2 cells assessed as reduction in cell viability up to 100 uM by MTT assay; format: cell-based
How it was run: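 HepG2 cells exposed to compound at up to 100 μM; viability read by MTT assay.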

[10] = Oral bioavailability in Wistar rat at 10 mg/kg by HPLC-MS/MS analysis; format: ADME, organism-based; conditions: in vivo; how it was run: as §2
[11] = Clearance in Wistar rat at 10 mg/kg, po by HPLC-MS/MS analysis relative to liver blood flow; format: ADME, organism-based; conditions: in vivo
[12] = AUC (0 to infinity) in Wistar rat at 10 mg/kg, po by HPLC-MS/MS analysis; format: ADME, organism-based; design: route oral, time infinity, dose 10 mg/kg; conditions: in vivo; how it was run: as §2
[13] = Genotoxicity in Salmonella typhimurium by Ames test; format: toxicity; conditions: salmonella enterica subsp. enterica serovar typhimurium
[14] = Volume of distribution at steady state in CD1 mouse at 10 mg/kg, po by HPLC-MS/MS analysis; format: ADME, organism-based; conditions: in vivo; how it was run: as §1
[15] = Volume of distribution at steady state in Wistar rat at 10 mg/kg, po by HPLC-MS/MS analysis; format: ADME, organism-based; conditions: in vivo; how it was run: as §2
[16] = Cmax in CD1 mouse at 10 mg/kg, po by HPLC-MS/MS analysis; format: ADME, organism-based; design: route oral, dose 10 mg/kg; conditions: in vivo; how it was run: as §1
[17] = tested on: Mus musculus; experiment: Analgesic activity in orally dosed mouse model of […]-induced mechanical hypersensitivity-induced pain assessed as reduction in mechanical hypersensitivity at 80 mg/kg, po; format: functional; design: scale not given: the % may be the effect or the level left
[18] = target: Voltage-gated inwardly rectifying potassium channel KCNH2 (Homo sapiens, UniProt Q12809); experiment: Inhibition of human ERG expressed in CHO cells by patch clamp assay; format: cell-based
Sequence of Voltage-gated inwardly rectifying potassium channel KCNH2 (Q12809 whole entry): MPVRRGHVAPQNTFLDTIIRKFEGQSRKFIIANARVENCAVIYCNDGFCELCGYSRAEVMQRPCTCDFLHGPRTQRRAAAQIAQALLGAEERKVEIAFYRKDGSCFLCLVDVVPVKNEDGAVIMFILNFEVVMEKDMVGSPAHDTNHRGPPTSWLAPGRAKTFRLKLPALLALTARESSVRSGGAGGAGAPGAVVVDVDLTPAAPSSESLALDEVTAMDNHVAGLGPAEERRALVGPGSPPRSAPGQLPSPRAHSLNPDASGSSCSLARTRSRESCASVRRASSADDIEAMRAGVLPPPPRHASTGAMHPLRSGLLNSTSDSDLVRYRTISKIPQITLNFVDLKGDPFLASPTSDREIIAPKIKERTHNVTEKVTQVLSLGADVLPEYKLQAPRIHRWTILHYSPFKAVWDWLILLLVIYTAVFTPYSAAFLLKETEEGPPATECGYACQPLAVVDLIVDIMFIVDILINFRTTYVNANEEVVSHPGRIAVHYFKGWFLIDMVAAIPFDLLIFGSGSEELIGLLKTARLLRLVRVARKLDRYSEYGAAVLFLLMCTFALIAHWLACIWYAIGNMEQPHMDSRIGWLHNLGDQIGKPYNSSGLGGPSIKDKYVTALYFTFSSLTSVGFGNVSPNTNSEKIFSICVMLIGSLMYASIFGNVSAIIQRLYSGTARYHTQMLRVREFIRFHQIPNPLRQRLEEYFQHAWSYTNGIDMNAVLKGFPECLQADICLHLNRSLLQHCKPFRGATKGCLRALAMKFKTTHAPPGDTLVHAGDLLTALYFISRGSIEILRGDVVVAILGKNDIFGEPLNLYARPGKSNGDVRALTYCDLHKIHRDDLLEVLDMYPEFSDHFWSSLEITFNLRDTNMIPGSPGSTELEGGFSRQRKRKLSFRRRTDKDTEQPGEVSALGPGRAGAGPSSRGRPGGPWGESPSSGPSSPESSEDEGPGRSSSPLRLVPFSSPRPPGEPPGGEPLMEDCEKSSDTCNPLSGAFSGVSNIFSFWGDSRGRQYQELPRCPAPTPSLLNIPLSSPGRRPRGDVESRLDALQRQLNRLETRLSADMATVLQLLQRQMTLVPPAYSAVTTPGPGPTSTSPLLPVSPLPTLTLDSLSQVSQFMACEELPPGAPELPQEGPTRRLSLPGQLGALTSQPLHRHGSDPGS

[19] = Elimination half life in Wistar rat at 10 mg/kg, po by HPLC-MS/MS analysis; format: ADME, organism-based; conditions: in vivo, read-out: beta t1/2 (converted); how it was run: as §2
[20] = Oral bioavailability in CD1 mouse at 10 mg/kg by HPLC-MS/MS analysis; format: ADME, organism-based; conditions: in vivo; how it was run: as §1
[21] = Lipophilicity, logP of compound; format: physicochemical; conditions: octanol/water
How it was run: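 Log P determined by a pHmetric technique on a GlpKa or Sirius-T3 instrument.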

[22] = Clearance in CD1 mouse at 10 mg/kg, po by HPLC-MS/MS analysis relative to liver blood flow; format: ADME, organism-based; conditions: in vivo
[23] = Induction of CYP450 expression in human HepaRG cells at 50 uM; format: ADME, cell-based
How it was run: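 HepaRG cells exposed to compound at concentrations up to 50 μM; CYP induction assessed.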

[24] = target: T1, Sigma non-opioid intracellular receptor 1; experiment: Antagonist activity at human sigma1 receptor expressed in HEK293 cell membranes assessed as ratio of Ki without phenytoin/Ki with phenytoin by [3H]-(+)-pentazocine displacement assay; conditions: Cell membrane, filed as antagonist
[25] = Thermodynamic solubility in pH 7.4 buffer; format: physicochemical; conditions: read-out: Therm_solubility
[26] = Aqueous solubility of compound; format: physicochemical
[27] = Thermodynamic solubility in pH 2 buffer; format: physicochemical; conditions: read-out: Therm_solubility

Cc1cc(COCCN2CCOCC2)nn1-c1ccc2ccccc2c1
Ki [1]: 0.209 µM | inhibition [2]: < 50% | Ki [3]: > 1 µM

CC(=O)N1CCN(CCOCc2ccn(-c3ccc(F)c(F)c3)n2)CC1.Cl
AUC(0-inf) [4]: 1430 ng·h/mL | Cmax [5]: 1180 ng/mL | half-life [6]: 3.4 h | Papp [7]: 51.5 ×10⁻⁶ cm/s | Ki [1]: 0.022 µM | ED50 [8]: 33 mg/kg | Activity [9]: Non-Toxic | bioavailability [10]: 60% | CL [11]: 70% | AUC(0-inf) [12]: 2640 ng·h/mL | Activity [13]: Non-Toxic | Vdss [14]: 4.4 L/kg | Vdss [15]: 1.2 L/kg | Cmax [16]: 771 ng/mL | Activity [17]: 95% | IC50 [18]: > 10 µM | half-life [19]: < 1 h | bioavailability [20]: 69% | logP [21]: 1.7 | CL [22]: 89% | Activity [23]: Non-Toxic | Ratio Ki [24]: 0.9 | Ki [3]: > 10 µM

CC(=O)N1CCN(CCOCc2cc(C)n(-c3ccc(Cl)c(Cl)c3)n2)CC1
Ki [1]: 0.015 µM | inhibition [2]: < 50% | IC50 [18]: > 10 µM | Ki [3]: > 1 µM

Cc1cc(CCCCN2CCOCC2)nn1-c1ccc(Cl)c(Cl)c1
Ki [1]: 0.009 µM | Ki [3]: 0.116 µM

Cc1cc(COCCN2CCCC2)nn1-c1ccc(Cl)c(Cl)c1
Ki [1]: 0.006 µM | IC50 [18]: 5.12 µM | Ki [3]: 0.027 µM

Cc1cc(COCCN2CCNCC2)nn1-c1ccc(Cl)c(Cl)c1
Ki [1]: 0.278 µM

CC(C)=CCN1CC[C@]2(C)c3cc(O)ccc3C[C@H]1[C@H]2C [(+)-PENTAZOCINE]
Ki [3]: 0.719 µM

CC(=O)N1CCN(CCCOCc2cc(C)n(-c3ccc(Cl)c(Cl)c3)n2)CC1
Ki [1]: 0.009 µM | inhibition [2]: < 50% | IC50 [18]: 4.08 µM | Ki [3]: > 1 µM

Cc1ccccc1NC(=N)Nc1ccccc1C [DITOLYLGUANIDINE]
Ki [3]: 0.023 µM

Clc1ccc(-n2ccc(COCCN3CCOCC3)n2)cc1Cl
Ki [1]: 0.002 µM | Ki [3]: 0.137 µM

Cc1cc(OCCN2CCOCC2)nn1-c1ccc2ccccc2c1
AUC(0-inf) [4]: 958 ng·h/mL | Cmax [5]: 301 ng/mL | half-life [6]: 0.7 h | bioavailability [10]: 15% | CL [11]: 109% | AUC(0-inf) [12]: 428 ng·h/mL | Vdss [14]: 2.2 L/kg | Vdss [15]: 2.9 L/kg | Cmax [16]: 622 ng/mL | inhibition [2]: < 50% | Activity [17]: 54% | solubility thermodynamic [25]: 230 µg/mL (≈ 682 µM) | half-life [19]: 1.2 h | bioavailability [20]: 34% | CL [22]: 65% | Ki [3]: > 1 µM | solubility [26]: 200 µg/mL (≈ 593 µM) | solubility thermodynamic [27]: 230 µg/mL (≈ 682 µM)

Cc1cc(COCCN2CCCCC2)nn1-c1ccc(Cl)c(Cl)c1
Ki [1]: 0.002 µM | Ki [3]: 0.028 µM

Cc1cc(CCCN2CCOCC2)nn1-c1ccc(Cl)c(Cl)c1
Ki [1]: 0.005 µM | Ki [3]: 0.232 µM

Cc1cc(COCCN2CCOCC2)nn1-c1ccc(Cl)c(Cl)c1
Ki [1]: 0.014 µM | Ki [3]: 0.399 µM

CC(=O)N1CCN(CCOCc2cc(C)n(-c3ccc(F)c(F)c3)n2)CC1
Ki [1]: 0.058 µM | IC50 [18]: > 10 µM | Ki [3]: > 10 µM

O=C(CCCN1CCC(O)(c2ccc(Cl)cc2)CC1)c1ccc(F)cc1 [HALOPERIDOL]
Ki [3]: 0.022 µM

Cc1cc(COCCN2C[C@@H](C)O[C@@H](C)C2)nn1-c1ccc(Cl)c(Cl)c1
Ki [1]: 0.003 µM | Ki [3]: 0.18 µM

Cc1cc(COCCN2CCOCC2)nn1C1CCCC1
Ki [1]: 0.24 µM | Ki [3]: > 10 µM
